Reference: ChEMBL document CHEMBL1149169 (J Med Chem, 2004)

How the values were obtained:
Adenosine receptor A1 [1] = target: T1, Adenosine receptor A1 (Homo sapiens, UniProt P30542); assay: Binding affinity against adenosine A1 receptor in human cortical membranes using [3H]CHA as radioligand; format: cell membranes
T1 sequence (P30542 whole entry): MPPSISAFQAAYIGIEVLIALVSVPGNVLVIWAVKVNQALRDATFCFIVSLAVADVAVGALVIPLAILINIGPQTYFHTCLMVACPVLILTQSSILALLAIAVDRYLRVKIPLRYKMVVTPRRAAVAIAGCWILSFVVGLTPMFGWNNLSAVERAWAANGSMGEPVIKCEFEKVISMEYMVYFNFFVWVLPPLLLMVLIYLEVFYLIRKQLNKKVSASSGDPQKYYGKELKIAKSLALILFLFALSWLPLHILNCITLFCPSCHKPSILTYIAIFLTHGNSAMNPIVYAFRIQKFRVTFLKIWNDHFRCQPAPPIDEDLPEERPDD

Adenosine receptor A1 [2] = target: T2, Adenosine receptor A1 (Bos taurus, UniProt P28190); assay: Displacement of [3H]DPCPX from adenosine A1 receptor in bovine brain cortical membranes; format: cell membranes
T2 sequence (P28190 whole entry): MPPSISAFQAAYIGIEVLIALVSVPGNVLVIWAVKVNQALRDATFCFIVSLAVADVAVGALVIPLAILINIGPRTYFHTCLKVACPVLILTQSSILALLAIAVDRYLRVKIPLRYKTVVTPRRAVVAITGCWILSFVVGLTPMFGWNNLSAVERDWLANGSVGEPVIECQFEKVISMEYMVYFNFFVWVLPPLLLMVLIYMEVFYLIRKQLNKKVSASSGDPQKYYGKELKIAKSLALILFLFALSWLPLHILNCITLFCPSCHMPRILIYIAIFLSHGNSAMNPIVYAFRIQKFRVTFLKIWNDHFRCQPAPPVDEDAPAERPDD
Method in brief: (§1)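 Cortical membranes (0.05–0.1 mg protein) incubated in triplicate at 25 °C for 120 min with about 0.5 nM [3H]-DPCPX (89 Ci/mmol). Buffer: 50 mM Tris/HCl pH 7.7, 1 mM EDTA, 2 mM MgCl2. Nonspecific binding with 10 μM (R)-PIA; GF/C filtration.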

Adenosine receptor A1 [3] = target: T1, Adenosine receptor A1; assay: Displacement of [3H]DPCPX from adenosine A1 receptor in human brain cortical membranes; format: cell membranes; method in brief: as §1
[4] = Ratio of binding affinity against bovine adenosine A1 to that of A2 receptor
Adenosine receptor A2a = Adenosine receptor A2a (Homo sapiens, UniProt P29274); assay: Binding affinity against adenosine A2 receptor in human striatal membranes using [3H]CGS-21680 as radioligand; format: cell membranes, Striatum, Membrane
Adenosine receptor A2a, sequence (P29274 whole entry): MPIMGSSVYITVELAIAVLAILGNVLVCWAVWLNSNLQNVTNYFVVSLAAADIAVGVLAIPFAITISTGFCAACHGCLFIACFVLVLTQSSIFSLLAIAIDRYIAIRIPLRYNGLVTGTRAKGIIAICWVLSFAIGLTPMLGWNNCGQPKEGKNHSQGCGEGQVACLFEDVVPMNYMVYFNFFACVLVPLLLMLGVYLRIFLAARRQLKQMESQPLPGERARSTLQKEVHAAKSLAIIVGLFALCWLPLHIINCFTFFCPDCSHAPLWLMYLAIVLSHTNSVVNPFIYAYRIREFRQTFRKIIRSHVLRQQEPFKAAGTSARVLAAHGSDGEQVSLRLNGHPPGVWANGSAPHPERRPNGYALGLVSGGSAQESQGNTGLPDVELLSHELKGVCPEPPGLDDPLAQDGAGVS

Adenosine receptor A1 [5] = target: T2, Adenosine receptor A1; assay: Binding affinity against adenosine A1 receptor in bovine cortical membranes using [3H]CHA as radioligand; format: cell membranes
Method in brief: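 Bovine cortical membranes; [3H]-CHA at 39 Ci/mmol. Compounds dissolved in DMSO, with solvent blanks run. At least six concentrations spanning 3 orders of magnitude.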

[6] = target: Adenosine receptor A2a (Bos taurus); assay: Binding affinity against adenosine A2 receptor in bovine striatal membranes using [3H]-CGS-21,680 as radioligand

| Compound | Ki (Adenosine receptor A1 [1]) [nM] | Ki (Adenosine receptor A2a) [nM] | Ki (Adenosine receptor A1 [5]) [nM] | further results |
| --- | --- | --- | --- | --- |
| Oc1cc(-c2ccccc2)nc2nc(Oc3ccccc3)ccc12 | > 10000 | – | – | – |
| Cc1ccc2c(N=[N+]=[N-])cc(-c3ccccc3)nc2n1 | > 10000 | – | – | – |
| Oc1cc(-c2ccccc2)nc2nc(Cl)ccc12 | 300 | – | – | Ki (Adenosine receptor A1 [2]): 1.62 nM; Ki (Adenosine receptor A1 [3]): 670 nM |
| Cc1ccc2c(O)cc(-c3ccccc3)nc2n1 | 430 | 550 | – | Ratio [4]: 87 |
| Oc1cc(-c2ccccc2)nc2nc(N3CCCCC3)ccc12 | 7500 | > 10000 | 7.2 | Ki [6]: > 10000 nM; Ratio [4]: > 1390 |
| CCCc1cc(O)c2ccc(C)nc2n1 | 1500 | – | 48 | Ki (Adenosine receptor A1 [2]): 61.5 nM; Ki (Adenosine receptor A1 [3]): 1450 nM |
| Nc1nc2c(cnn2CCc2ccccc2)c2nc(-c3ccco3)nn12 [SCH-58261] | – | – | 357 | – |
| CCOc1cc(-c2ccccc2)nc2c1ccc(=O)n2CC | > 10000 | – | 4700 | – |
| Cc1ccc2c(N(C)C)cc(-c3ccccc3)nc2n1 | > 10000 | – | – | – |
| CCCn1c(=O)c2[nH]c(C3CCCC3)nc2n(CCC)c1=O [1,3-DIPROPYL-8-CYCLOPENTYLXANTHINE [DPCPX]] | – | – | 0.25 | – |
| O=c1ccc2c(O)cc(-c3ccccc3)nc2[nH]1 | > 10000 | – | – | Ki (Adenosine receptor A1 [3]): > 10000 nM |
| Cc1ccc2c(Cl)cc(-c3ccccc3)nc2n1 | > 10000 | – | – | Ratio [4]: > 10 |
| Cc1ccc2c(O)cc(-c3cccc(N)c3)nc2n1 | 4000 | – | – | – |
| Oc1cc(-c2ccccc2)nc2nc(NC3CCCCC3)ccc12 | 2200 | – | 70 | – |
| Cc1ccc2c(O)cc(-c3cccc([N+](=O)[O-])c3)nc2n1 | 2200 | – | 15 | – |
| Cc1ccc2c(N3CCNCC3)cc(-c3ccccc3)nc2n1 | > 10000 | – | – | – |
| Cc1ccc2c(O)ccnc2n1 | > 10000 | 1800 | 7000 | Ki [6]: > 10000 nM; Ratio [4]: > 1.4 |
| Cc1cc(O)c2ccc(N)nc2n1 | > 10000 | 7500 | > 10000 | Ki (Adenosine receptor A1 [2]): > 10000 nM; Ki (Adenosine receptor A1 [3]): > 10000 nM |
| Oc1cc(-c2ccccc2)nc2nc(N3CCOCC3)ccc12 | > 10000 | > 10000 | 160 | Ki [6]: > 10000 nM; Ratio [4]: > 63 |
| CC(=O)Nc1ccc(-c2cc(O)c3ccc(C)nc3n2)cc1 | 2000 | – | 1 | Ki (Adenosine receptor A1 [2]): 1.67 nM; Ki (Adenosine receptor A1 [3]): 1460 nM |
| Nc1ccc2c(O)cc(-c3ccccc3)nc2n1 | 3400 | – | – | – |
| CCCc1cc(O)c2ccc(N)nc2n1 | 4100 | – | 210 | – |
| CCOc1ccc2c(=O)cc(-c3ccccc3)n(CC)c2n1 | 930 | 1400 | 48 | Ki [6]: > 10000 nM; Ratio [4]: 208 |
| COc1ccc2c(O)cc(-c3ccccc3)nc2n1 | 2000 | – | – | – |
| Cc1ccc2c(O)cc(-c3ccccc3F)nc2n1 | 490 | 40 | – | Ratio [4]: 43 |

| Compound | Ki (Adenosine receptor A1 [1]) [nM] | Ki (Adenosine receptor A2a) [nM] | Ki (Adenosine receptor A1 [5]) [nM] | further results |
| --- | --- | --- | --- | --- |
| Cc1ccc2c(O)cc(-c3ccc(N)cc3)nc2n1 | 910 | 110 | 6.8 | Ki [6]: 500 nM; Ratio [4]: 73 |
| COc1cc(-c2ccccc2)nc2nc(C)ccc12 | > 10000 | – | – | – |
| CCOc1ccc2c(O)cc(-c3ccccc3)nc2n1 | 2600 | 1500 | – | Ratio [4]: > 1920 |
| Oc1cc(-c2ccccc2)nc2ncccc12 | 1300 | – | – | – |
| Cc1ccc2c(NN)cc(-c3ccccc3)nc2n1 | > 10000 | – | – | – |
| Oc1cc(-c2ccccc2)nc2nc(N3CCNCC3)ccc12 | > 10000 | > 10000 | > 10000 | Ki [6]: > 10000 nM |
| Cc1ccc2c(O)cc(-c3ccc(F)cc3)nc2n1 | 3900 | – | – | – |
| Oc1cc(-c2ccccc2)nc2nc(Br)ccc12 | 360 | – | – | Ki (Adenosine receptor A1 [2]): 1.6 nM; Ki (Adenosine receptor A1 [3]): 336 nM |
| Cc1ccc2c(NC3CCCCC3)cc(-c3ccccc3)nc2n1 | 560 | – | – | Ki (Adenosine receptor A1 [2]): 39 nM; Ki (Adenosine receptor A1 [3]): 448 nM |
| COc1cc(-c2ccccc2)nc2c1ccc(=O)n2C | > 10000 | – | – | – |
| Cc1ccc2c(S)cc(-c3ccccc3)nc2n1 | 2000 | – | – | – |
| CN(C)c1ccc2c(O)cc(-c3ccccc3)nc2n1 | 980 | – | 0.56 | Ki (Adenosine receptor A1 [2]): 6.02 nM; Ki (Adenosine receptor A1 [3]): 1370 nM |
| Cc1ccc2ccc(-c3ccccc3)nc2n1 | > 10000 | – | – | – |
| CCOc1ccc2c(OCC)cc(-c3ccccc3)nc2n1 | > 10000 | > 10000 | 290 | Ki [6]: > 10000 nM; Ratio [4]: > 34 |
| Cc1ccc2c(O)cc(-c3ccc([N+](=O)[O-])cc3)nc2n1 | 3100 | – | – | – |
| Cc1cc(O)c2ccc(=O)[nH]c2n1 | > 10000 | > 10000 | > 10000 | Ki [6]: > 10000 nM |
| Cc1ccc2c(Oc3ccccc3)cc(-c3ccccc3)nc2n1 | 8800 | – | – | – |
| CSc1cc(-c2ccccc2)nc2nc(C)ccc12 | > 10000 | 210 | 380 | Ki [6]: > 10000 nM; Ratio [4]: > 26 |
| CCOC(=O)CCN1CCN(c2ccc3c(O)cc(-c4ccccc4)nc3n2)CC1 | > 10000 | – | > 10000 | – |
| Cc1ccc2c(N)cc(-c3ccccc3)nc2n1 | 2000 | – | – | – |
| Cn1c(=O)ccc2c(O)cc(-c3ccccc3)nc21 | > 10000 | – | – | – |
| CCOc1cc(-c2ccccc2)nc2nc(Br)ccc12 | 1000 | – | 50 | – |
| Oc1cc(-c2ccccc2)nc2nc(F)ccc12 | 1400 | 2700 | – | Ratio [4]: 41 |
| Cc1ccc2c(N)ccnc2n1 | > 10000 | > 10000 | > 10000 | Ki [6]: > 10000 nM |
| CCn1c(-c2ccccc2)cc(=O)c2ccc(C)nc21 | > 10000 | – | – | – |
